In ChEMBL document CHEMBL1165940, “Design, synthesis and biological evaluation of a novel series of anthrapyrazoles linked with netropsin-like oligopyrrole carboxamides as anticancer agents” (Bioorg Med Chem, 2010):

What was measured:
[1] = biological target: DNA topoisomerase 2-alpha (Homo sapiens) (UniProt P11388); test: Inhibition of human recombinant topoisomerase 2 alpha-mediated Crithidia fasciculate kDNA decatenation at 20 uM relative to control
In short: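 Topoisomerase IIα decatenation of kDNA with 20 µM compound, analysed by gel electrophoresis. Fully decatenated open circular DNA band quantified by densitometry. Inhibition calculated as 100 minus percentage relative integrated band intensity. Etoposide included as a control.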

[2] = system: K562; test: Cytotoxicity against human K562 cells after 72 hrs by MTS assay; format: functional, cell-based; details: K562, 72 h
In short: (§1)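 Suspension cultures in αMEM with 10% fetal calf serum: parental K562 and the etoposide-resistant sub-line K/VP.5, which has reduced topoisomerase IIα. Drugs freshly dissolved in DMSO (final ≤1.9% v/v) and given for 72 h, then MTS reduction read by absorbance. IC50 from triplicate data fitted to a four-parameter logistic equation. Resistance factor is IC50 in K/VP.5 divided by IC50 in K562.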

[3] = system: Calf thymus DNA; test: Binding affinity to calf thymus DNA assessed as increase in melting temperature at 1 uM by spectrophotometer analysis; format: nucleic-acid assay; details: Bos taurus
[4] = Cytotoxicity against human K/VP.5 cells after 72 hrs by MTS assay; format: functional, cell-based; details: K/VP.5, 72 h
In short: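 Suspension cultures in αMEM with 10% fetal calf serum: parental K562 and the etoposide-resistant sub-line K/VP.5, which has reduced topoisomerase IIα. IC50 from triplicate data fitted to a four-parameter logistic equation. Resistance factor is IC50 in K/VP.5 divided by IC50 in K562.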

[5] = biological target: DNA topoisomerase 2-alpha (Homo sapiens) (UniProt P11388); test: Inhibition of human recombinant topoisomerase 2 alpha assessed as stabilization of enzyme-PBR322 DNA complex at 100 uM relative to control
In short: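 Closed circular pBR322 DNA with topoisomerase IIα and 100 µM compound at 37 °C; components mixed on ice before drug addition. Complexes trapped with SDS and products separated by gel electrophoresis containing ethidium bromide. Linear DNA bands quantified by densitometry relative to the band from 100 µM etoposide, set to 100%.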

[6] = biological target: T1, DNA topoisomerase 1 (Homo sapiens) (UniProt P11387); test: Inhibition of topoisomerase 1-mediated relaxation of supercoiled pBR322 DNA at 20 uM after 20 mins using ethidium bromide staining by electrophoresis relative to control
T1 sequence (whole entry): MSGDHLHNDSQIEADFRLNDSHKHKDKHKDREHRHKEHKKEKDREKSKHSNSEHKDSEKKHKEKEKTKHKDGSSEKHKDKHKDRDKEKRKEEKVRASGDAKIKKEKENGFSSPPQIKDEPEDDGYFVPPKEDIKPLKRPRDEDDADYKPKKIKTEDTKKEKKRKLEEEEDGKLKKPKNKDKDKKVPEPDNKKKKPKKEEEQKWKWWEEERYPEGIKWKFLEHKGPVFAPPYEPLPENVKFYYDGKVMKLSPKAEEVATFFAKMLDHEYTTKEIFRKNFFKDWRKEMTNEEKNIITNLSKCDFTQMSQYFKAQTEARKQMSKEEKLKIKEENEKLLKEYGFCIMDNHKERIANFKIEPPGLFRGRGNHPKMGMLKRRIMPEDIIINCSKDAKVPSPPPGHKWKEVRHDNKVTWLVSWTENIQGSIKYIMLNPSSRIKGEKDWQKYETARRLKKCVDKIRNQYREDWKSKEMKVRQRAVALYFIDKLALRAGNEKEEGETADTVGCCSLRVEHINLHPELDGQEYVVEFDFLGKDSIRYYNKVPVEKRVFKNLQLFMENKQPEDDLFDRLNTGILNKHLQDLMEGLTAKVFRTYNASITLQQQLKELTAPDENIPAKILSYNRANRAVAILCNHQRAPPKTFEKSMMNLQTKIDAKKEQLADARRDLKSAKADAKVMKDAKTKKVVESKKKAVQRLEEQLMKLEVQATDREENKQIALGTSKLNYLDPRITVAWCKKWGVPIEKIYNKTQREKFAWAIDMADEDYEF
In short: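 Nuclear extract (50 ng) used as the topoisomerase I source with 60 ng supercoiled pBR322 and 20 µM drug, 20 min at 37 °C. Reaction stopped with 0.05% SDS, then electrophoresis run without ethidium bromide and gel stained afterwards. Supercoiled band quantified by densitometry relative to DNA alone without enzyme (100%). Camptothecin at 50 µM was the positive control.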

[7] = system: K562; test: Resistant factor, ratio of IC50 human K/VP.5 cells to IC50 for human K562 cells; format: functional; in short: as §1
[8] = Chemical stability in DMSO-d6 assessed as decomposition after 24 hrs; format: physicochemical
[9] = system: DC3F; test: Cytotoxicity against hamster DC-3F cells; format: functional, cell-based; details: Cricetulus griseus

Chain of DNA topoisomerase 2-alpha (Homo sapiens) (P11388 whole entry): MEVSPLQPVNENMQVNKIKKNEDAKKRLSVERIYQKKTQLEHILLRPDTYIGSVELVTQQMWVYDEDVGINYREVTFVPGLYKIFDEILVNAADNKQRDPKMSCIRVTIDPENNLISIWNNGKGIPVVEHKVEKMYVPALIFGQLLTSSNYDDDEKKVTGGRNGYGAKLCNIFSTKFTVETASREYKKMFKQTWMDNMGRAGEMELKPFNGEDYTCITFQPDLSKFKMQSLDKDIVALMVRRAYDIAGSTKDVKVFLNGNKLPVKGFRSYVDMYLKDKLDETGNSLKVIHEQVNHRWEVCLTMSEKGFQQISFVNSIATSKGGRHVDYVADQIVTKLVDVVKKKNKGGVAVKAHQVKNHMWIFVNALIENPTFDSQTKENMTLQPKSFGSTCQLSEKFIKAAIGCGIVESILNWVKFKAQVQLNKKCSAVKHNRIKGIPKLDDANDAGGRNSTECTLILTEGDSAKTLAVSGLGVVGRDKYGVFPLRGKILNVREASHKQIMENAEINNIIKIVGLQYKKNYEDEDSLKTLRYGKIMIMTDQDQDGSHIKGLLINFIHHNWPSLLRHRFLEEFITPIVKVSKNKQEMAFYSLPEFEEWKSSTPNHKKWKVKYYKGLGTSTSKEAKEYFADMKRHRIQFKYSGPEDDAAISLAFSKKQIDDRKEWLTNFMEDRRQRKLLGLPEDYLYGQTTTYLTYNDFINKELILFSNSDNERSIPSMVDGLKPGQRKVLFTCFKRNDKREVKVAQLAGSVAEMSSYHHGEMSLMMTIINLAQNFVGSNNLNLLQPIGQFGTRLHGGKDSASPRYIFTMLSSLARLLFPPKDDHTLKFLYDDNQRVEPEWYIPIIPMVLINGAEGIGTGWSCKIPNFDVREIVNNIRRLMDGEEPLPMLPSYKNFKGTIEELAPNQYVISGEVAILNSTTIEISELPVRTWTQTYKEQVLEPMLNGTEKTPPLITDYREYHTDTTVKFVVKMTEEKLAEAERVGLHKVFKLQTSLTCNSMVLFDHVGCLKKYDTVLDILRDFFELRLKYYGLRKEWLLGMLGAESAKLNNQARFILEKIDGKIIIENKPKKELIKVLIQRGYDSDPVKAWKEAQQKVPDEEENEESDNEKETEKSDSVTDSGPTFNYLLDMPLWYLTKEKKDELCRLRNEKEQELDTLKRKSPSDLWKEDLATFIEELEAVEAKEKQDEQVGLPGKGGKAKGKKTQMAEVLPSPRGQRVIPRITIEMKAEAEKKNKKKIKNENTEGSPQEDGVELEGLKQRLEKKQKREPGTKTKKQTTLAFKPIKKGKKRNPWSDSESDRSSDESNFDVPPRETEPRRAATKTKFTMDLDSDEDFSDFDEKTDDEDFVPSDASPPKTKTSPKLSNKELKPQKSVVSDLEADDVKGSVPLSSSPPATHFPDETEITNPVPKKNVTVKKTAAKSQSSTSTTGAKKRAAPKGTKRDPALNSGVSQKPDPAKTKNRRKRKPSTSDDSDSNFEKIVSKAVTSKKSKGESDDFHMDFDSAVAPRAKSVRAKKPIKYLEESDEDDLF

Which inhibition [1] does the source give for `Cn1cc(NC(=O)c2cc(N)cn2C)cc1C(=O)NCCn1nc2c3c(cccc31)C(=O)c1c(Cl)cccc1-2` here?
The inhibition was 94%.

And the IC50 [2]?
The IC50 was 12.5 µM.

And the ΔTm [3]?
The ΔTm was 0.6 °C.

What about the IC50 [4] of the same compound?
The IC50 was 36.6 µM.

And the % cleavage [5]?
The % cleavage was 16%.

What about the inhibition [6] of the same compound?
Its inhibition is 52%.

And the “Ratio IC50” value [7]?
Its value is 2.9.

With `NCCn1nc2c3c(cccc31)C(=O)c1c(Cl)cccc1-2` as the compound, how does the inhibition [1] read?
The inhibition was 100%.

And the IC50 [2]?
The IC50 was 3.3 µM.

And the ΔTm [3]?
Its ΔTm is 2.7 °C.

And the IC50 [4]?
Its IC50 is 3.5 µM.

And the % cleavage [5]?
The % cleavage was 18%.

And the inhibition [6]?
The inhibition was 62%.

And the “Ratio IC50” value [7]?
The value was 1.

Which inhibition [1] does the source give for `Cn1cc(N)cc1C(=O)NCCn1nc2c3c(cccc31)C(=O)c1c(Cl)cccc1-2` here?
The inhibition was 91%.

And the IC50 [2]?
The IC50 was 9.9 µM.

What about the ΔTm [3] of the same compound?
The ΔTm was 0.8 °C.

And the IC50 [4]?
Its IC50 is 11.4 µM.

And the % cleavage [5]?
Its % cleavage is 29%.

And the inhibition [6]?
The inhibition was 14%.

And the “Ratio IC50” value [7]?
The value was 1.2.

With `NCCn1nc2c3c(cccc31)C(=O)c1ccccc1-2` as the compound, how does the inhibition [1] read?
The inhibition was 75%.

And the IC50 [2]?
The IC50 was 1.8 µM.

And the ΔTm [3]?
Its ΔTm is 2.2 °C.

What about the IC50 [4] of the same compound?
Its IC50 is 3.1 µM.

What about the % cleavage [5] of the same compound?
The % cleavage was 29%.

And the inhibition [6]?
Its inhibition is 100%.

And the “Ratio IC50” value [7]?
The value was 1.7.

Which inhibition [1] does the source give for `CN(C)CC(=O)Nc1cc(C(=O)Nc2cc(C(=O)NCCn3nc4c5c(cccc53)C(=O)c3ccccc3-4)n(C)c2)n(C)c1` here?
Its inhibition is 91%.

And the IC50 [2]?
Its IC50 is 0.13 µM.

What about the ΔTm [3] of the same compound?
The ΔTm was 4.3 °C.

What about the IC50 [4] of the same compound?
The IC50 was 0.14 µM.

And the inhibition [6]?
The inhibition was 23%.

And the “Ratio IC50” value [7]?
Its value is 1.1.

With `CN(C)CCNc1cccc2c1C(=O)c1cccc3c1c-2nn3CCNC(=O)c1cc(NC(=O)c2cc(NC(=O)CN(C)C)cn2C)cn1C` as the compound, how does the IC50 [2] read?
The IC50 was 0.21 µM.

What about the ΔTm [3] of the same compound?
The ΔTm was 5.3 °C.

What about the IC50 [4] of the same compound?
The IC50 was 0.63 µM.

What about the “Ratio IC50” value [7] of the same compound?
The value was 3.

What does the source list for `Cn1cc(NC(=O)c2cc(NC(=O)OC(C)(C)C)cn2C)cc1C(=O)NCCn1nc2c3c(cccc31)C(=O)c1c(Cl)cccc1-2`?
inhibition [1]: 97%; IC50 [2]: 2 µM; ΔTm [3]: 1 °C; IC50 [4]: 1.4 µM; % cleavage [5]: 24%; inhibition [6]: 47%; Ratio IC50 [7]: 0.7

Which Stability [8] does the source give for `Cn1cc(NC(=O)OC(C)(C)C)cc1C(=O)NCCn1nc2c3c(cccc31)C(=O)c1c(Cl)cccc1-2` here?
Its Stability is “Stable”.

And the inhibition [1]?
Its inhibition is 94%.

What about the IC50 [2] of the same compound?
Its IC50 is 10.7 µM.

And the ΔTm [3]?
The ΔTm was 0.7 °C.

What about the IC50 [4] of the same compound?
Its IC50 is 11 µM.

What about the % cleavage [5] of the same compound?
Its % cleavage is 11%.

What about the inhibition [6] of the same compound?
The inhibition was 47%.

What about the “Ratio IC50” value [7] of the same compound?
The value was 1.

For `Cn1cc(NC(=O)c2cc(NC(=O)OC(C)(C)C)cn2C)cc1C(=O)NCCn1nc2c3c(cccc31)C(=O)c1ccccc1-2`, which inhibition [1] is on record?
Its inhibition is 91%.

And the IC50 [2]?
Its IC50 is 1 µM.

And the ΔTm [3]?
The ΔTm was 0.4 °C.

And the IC50 [4]?
Its IC50 is 0.82 µM.

And the % cleavage [5]?
Its % cleavage is 4%.

And the inhibition [6]?
The inhibition was 31%.

And the “Ratio IC50” value [7]?
The value was 0.8.

With `CN(C)CC(=O)Nc1cc(C(=O)NCCn2nc3c4c(cccc42)C(=O)c2ccccc2-3)n(C)c1` as the compound, how does the inhibition [1] read?
Its inhibition is 94%.

What about the IC50 [2] of the same compound?
Its IC50 is 2.7 µM.

What about the ΔTm [3] of the same compound?
Its ΔTm is 1.6 °C.

And the IC50 [4]?
The IC50 was 3.9 µM.

What about the % cleavage [5] of the same compound?
The % cleavage was 18%.

What about the inhibition [6] of the same compound?
Its inhibition is 16%.

What about the “Ratio IC50” value [7] of the same compound?
Its value is 1.4.

Which results are given for `Cn1cc(NC(=O)OC(C)(C)C)cc1C(=O)NCCn1nc2c3c(cccc31)C(=O)c1ccccc1-2`?
Stability [8]: Stable; inhibition [1]: 91%; IC50 [2]: 14.4 µM; ΔTm [3]: 1.3 °C; IC50 [4]: 22 µM; % cleavage [5]: 18%; inhibition [6]: 11%; Ratio IC50 [7]: 1.5

With `CN(C)CC(=O)Nc1cc(C(=O)NCCn2nc3c4c(cccc42)C(=O)c2c(Cl)cccc2-3)n(C)c1` as the compound, how does the inhibition [1] read?
The inhibition was 97%.

And the IC50 [2]?
The IC50 was 3.5 µM.

What about the ΔTm [3] of the same compound?
The ΔTm was 0.6 °C.

What about the IC50 [4] of the same compound?
The IC50 was 5.3 µM.

What about the % cleavage [5] of the same compound?
The % cleavage was 22%.

And the inhibition [6]?
The inhibition was 21%.

And the “Ratio IC50” value [7]?
Its value is 1.5.

Which results are given for `Cn1cc(N)cc1C(=O)NCCn1nc2c3c(cccc31)C(=O)c1ccccc1-2`?
inhibition [1]: 94%; IC50 [2]: 12.7 µM; ΔTm [3]: 1.8 °C; IC50 [4]: 21.9 µM; % cleavage [5]: 26%; inhibition [6]: 10%; Ratio IC50 [7]: 1.7

Which results are given for `Cn1cc(NC(=O)c2cc(N)cn2C)cc1C(=O)NCCn1nc2c3c(cccc31)C(=O)c1ccccc1-2`?
inhibition [1]: 91%; IC50 [2]: 4.1 µM; ΔTm [3]: 2.7 °C; IC50 [4]: 6.4 µM; % cleavage [5]: 6%; inhibition [6]: 49%; Ratio IC50 [7]: 1.5

With `COc1cccc2c1C(=O)c1c(O)c3c(c(O)c1C2=O)C[C@@](O)(C(=O)CO)C[C@@H]3O[C@H]1C[C@H](N)[C@H](O)[C@H](C)O1` [DOXORUBICIN] as the compound, how does the inhibition [1] read?
The inhibition was 30%.

What about the IC50 [2] of the same compound?
Its IC50 is 0.033 µM.

And the ΔTm [3]?
The ΔTm was 8.4 °C.

What about the % cleavage [5] of the same compound?
Its % cleavage is 0%.

For `O=C1c2ccccc2-c2nn(CCO)c3cccc1c23`, which inhibition [1] is on record?
The inhibition was 60%.

What about the IC50 [2] of the same compound?
Its IC50 is 11.9 µM.

And the ΔTm [3]?
Its ΔTm is 0.9 °C.

What about the IC50 [4] of the same compound?
Its IC50 is 10.2 µM.

What about the % cleavage [5] of the same compound?
Its % cleavage is 24%.

And the inhibition [6]?
The inhibition was 66%.

And the “Ratio IC50” value [7]?
The value was 0.9.

With `CN(C)CC(=O)Nc1cc(C(=O)Nc2cc(C(=O)NCCn3nc4c5c(cccc53)C(=O)c3c(Cl)cccc3-4)n(C)c2)n(C)c1` as the compound, how does the inhibition [1] read?
Its inhibition is 97%.

What about the IC50 [2] of the same compound?
The IC50 was 0.19 µM.

And the ΔTm [3]?
The ΔTm was 1.7 °C.

And the IC50 [4]?
Its IC50 is 0.21 µM.

And the inhibition [6]?
The inhibition was 31%.

And the “Ratio IC50” value [7]?
The value was 1.1.

Which results are given for `O=C1c2c(Cl)cccc2-c2nn(CCO)c3cccc1c23`?
inhibition [1]: 56%; IC50 [2]: 14.3 µM; ΔTm [3]: 0.3 °C; IC50 [4]: 12 µM; % cleavage [5]: 14%; inhibition [6]: 70%; Ratio IC50 [7]: 0.8

With `Cn1cc(NC(=O)c2cc(NC(=O)CNC(=N)N)cn2C)cc1C(=O)NCCC(=N)N` [NETROPSIN] as the compound, how does the inhibition [1] read?
Its inhibition is 39%.

And the IC50 [2]?
The IC50 was > 50 µM.

What about the ΔTm [3] of the same compound?
Its ΔTm is 5.7 °C.

And the IC50 [4]?
The IC50 was > 50 µM.

And the % cleavage [5]?
Its % cleavage is 0%.

What about the IC50 [9] of the same compound?
Its IC50 is 3.2 mM.
